In ChEMBL document CHEMBL3875158, “Synthesis and biological evaluation of 4-(2-(dimethylamino)ethoxy)benzohydrazide derivatives as inhibitors of Entamoeba histolyica” (Eur J Med Chem, 2016):

Tests used:
Entamoeba histolytica = test: Antiamoebic activity against Entamoeba histolytica HM-1:IMSS trophozoites incubated for 10 mins under nitrogen gassed condition measured after 72 hrs by eosin staining based micro dilution method; type: functional
How it was run: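 Microdilution in 96-well plates with trophozoites in Diamond TYIS-33 medium at 10^5 cells per mL. Compounds dissolved in ethanol (level non-inhibitory to amoebae), stock 1 mg/mL, tested in triplicate. Plate sealed, gassed with nitrogen 10 min, incubated 37 °C for 72 h. Then medium removed, washed with 0.9% NaCl, methanol-fixed and stained with 0.5% aqueous eosin for 15 min, OD read at 490 nm. IC50 from non-linear regression of % inhibition versus control. At least two independent experiments.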

[1] = Cytotoxicity against human A549 cells assessed as reduction in cell viability after 48 hrs by MTT assay; type: toxicity, cell-based
How it was run: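 Cells seeded at 8000/well in Ham's F-12 with 10% FBS and grown to 80–90% confluence. Medium then replaced with drug-containing medium with 1% FBS; drug range […], each concentration in triplicate, medium-only negative controls. Stocks made in ethanol, diluted in medium. Incubated at 37 °C, 5% CO2 for 48 h. MTT (5 mg/ml) added for 4 h, formazan dissolved in DMSO, absorbance read at 560 nm with 670 nm reference. Viability relative to controls; IC50 from concentration–viability plot.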

| Structure (SMILES) | IC50 (Entamoeba histolytica) [µM] | IC50 at 48 h [1] [µM] |
| --- | --- | --- |
| CC(C)Oc1ccc(/C=N/NC(=O)c2ccc(OCCN(C)C)cc2)cc1 | 7.65 |  |
| CN(C)CCOc1ccc(C(=O)N/N=C/c2ccc([N+](=O)[O-])cc2)cc1 | 2.4 |  |
| COc1cc(/C=N/NC(=O)c2ccc(OCCN(C)C)cc2)ccc1O | 2.41 |  |
| COc1cc(/C=N/NC(=O)c2ccc(OCCN(C)C)cc2)ccc1OC(C)=O | 0.79 | 186 |
| COc1c(O)ccc(/C=N/NC(=O)c2ccc(OCCN(C)C)cc2)c1Br | 3.61 |  |
| Cc1ccc(/C=N/NC(=O)c2ccc(OCCN(C)C)cc2)cc1 | 1.86 | 475 |
| Cc1cc(C)c(/C=N/NC(=O)c2ccc(OCCN(C)C)cc2)c(C)c1 | 1.89 | 81.7 |
| CCc1ccc(/C=N/NC(=O)c2ccc(OCCN(C)C)cc2)cc1 | 5.65 |  |
| CCOc1ccc(/C=N/NC(=O)c2ccc(OCCN(C)C)cc2)cc1 | 3.77 |  |
| CN(C)CCOc1ccc(C(=O)N/N=C/c2cccc(Cl)c2)cc1 | 1.01 | 140 |
| CN(C)CCOc1ccc(C(=O)N/N=C/c2ccc(O)c(O)c2)cc1 | 6.4 |  |
| Cc1ncc([N+](=O)[O-])n1CCO [METRONIDAZOLE] | 1.89 | > 100 |
| CN(C)CCOc1ccc(C(=O)N/N=C/c2ccccc2O)cc1 | 1.76 | 404 |
| CN(C)CCOc1ccc(C(=O)N/N=C/c2ccccc2Cl)cc1 | 0.23 | 134 |
| CN(C)CCOc1ccc(C(=O)N/N=C/c2ccc(Cl)c(Cl)c2)cc1 | 2.81 |  |
| CN(C)CCOc1ccc(C(=O)N/N=C/c2ccc(N(C)C)cc2)cc1 | 1.89 | 481 |
| Cc1ccsc1/C=N/NC(=O)c1ccc(OCCN(C)C)cc1 | 4.98 |  |
| CN(C)CCOc1ccc(C(=O)N/N=C/c2cc(Br)c(O)c(Br)c2)cc1 | 1.17 | 281 |
| COc1ccc(/C=N/NC(=O)c2ccc(OCCN(C)C)cc2)cc1OC | 2.69 |  |
| COc1cc(/C=N/NC(=O)c2ccc(OCCN(C)C)cc2)ccc1OC(C)C | 4.13 |  |
| COc1ccc(OC)c(/C=N/NC(=O)c2ccc(OCCN(C)C)cc2)c1 | 1.81 | 110 |
| CN(C)CCOc1ccc(C(=O)N/N=C/c2ccccc2)cc1 | 1.43 | 268 |
| CN(C)CCOc1ccc(C(=O)N/N=C/c2ccc3c(c2)OCO3)cc1 | 1.06 | 548 |
| CN(C)CCOc1ccc(C(=O)N/N=C/c2ccc(Cl)cc2)cc1 | 0.79 | 69.4 |
| CN(C)CCOc1ccc(C(=O)N/N=C/c2cccc([N+](=O)[O-])c2)cc1 | 2.8 |  |
| CCOC(OCC)c1ccc(/C=N/NC(=O)c2ccc(OCCN(C)C)cc2)cc1 | 1.14 | 172 |
| COc1ccc(/C=N/NC(=O)c2ccc(OCCN(C)C)cc2)cc1 | 1.53 | 126 |
| CC(C)c1ccc(/C=N/NC(=O)c2ccc(OCCN(C)C)cc2)cc1 | 3.45 |  |
| CN(C)CCOc1ccc(C(=O)N/N=C/c2ccc(O)cc2)cc1 | 2.21 |  |
| CN(C)CCOc1ccc(C(=O)N/N=C/c2ccccn2)cc1 | 2.37 |  |
